PubChem BioAssay
Activity calls are given as the source filed them.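 Rule for the calls, unless noted: active = viability at or below 30% in both replicate assays; inconclusive = viability at or below 30% in just one of the two assays; inactive = the rest.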

How the values were obtained:
[1] = reducers of endogenous Her2 protein level, primary screen, SKBR3 breast tumor cells, AlphaScreen, ATP viability (AID 461;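 active = Her2 level under about 52% in both replicate screens, with viability over 70% of control, limit read from the data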;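 for Her2 level: lower value means less Her2 protein in the cells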;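 for viability: percent of carrier control wells set as 100% viability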); settings: 18-24 h, measured here: SKBR3 viability, ATP luminescence, at 10 µM
[2] = target: Receptor tyrosine-protein kinase erbB-2 (Homo sapiens) (UniProt P04626); assay: as above; settings: 18-24 h, at 10 µM, stronger effect = lower value
[3] = SK-BR-3 cell growth inhibitors, pilot screen, 24 h, human (AID 572;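 active = viability at or below 10% of carrier control in both of two separate runs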;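 note: compound exposure lasted between 18 and 24 h rather than exactly 24 h; 100% = carrier-treated control wells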); settings: SK-BR-3 viability, CellTiter-Glo luminescence, at 10 µM, stronger effect = lower value
[4] = HUVEC growth inhibition – cell-based, human, primary screen (AID 575); settings: HUVEC proliferation, CellTiter-Glo luminescence, 72 h; at 10 µM; stronger effect = lower value;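 note: 100% = median of untreated cell wells with 0.1% DMSO on each plate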
Outline: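 Test system: primary human umbilical vein endothelial cells; medium: endothelial basal medium with 2% FBS plus growth supplements; dosing: 10 µM compound only; times: 72 h treatment at 37 °C; signal: CTG luminescence; read-out: % viability relative to median vehicle-well signal on each plate; control set: vehicle and MePR control wells; plate: 384-well, collagen-coated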

[5] = growth inhibitors of H69AR lung tumor, primary screen, human, duplicate replicates (AID 580;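 active = viability at or under a set limit in both replicates, limit being median viability minus 3 SD, cut at about 48% in these data, passing the limit was not always enough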;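 note: 100% = mean luminescence of untreated wells and 0% = no signal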); settings: H69AR lung tumor cells viability, ATP luminescence, 72 h; at 10 µM; stronger effect = lower value
[6] = reversal of MRP1-mediated doxorubicin resistance, pilot screen, H69AR cells, doxorubicin co-treatment (AID 601;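 active = viability loss from added drug above about 55%, and viability with drug at most 40%, in both replicates, limit read from the data, passing the limit was not always enough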); settings: CellTiter-Glo, 72 h, at 10 µM; for differential viability (reversal): stronger effect = higher value
[7] = 384-well plate pilot, post-Golgi transport modulator project, inhibition of yeast transport mutant growth (AID 636; in the data active = inhibition above about 31%); settings: absorbance 615 nm, about 18 h, stronger effect = higher value
[8] = growth suppression of yeast trafficking mutant, preliminary HTS, modulators of trafficking downstream of Golgi apparatus project, 1536-format plate, OD 615 nm (AID 637; in the data active = inhibition above about 30%); settings: yeast transport mutant growth, absorbance 615 nm, 18 h; stronger effect = higher value
[9] = H69AR cells + 2 uM doxorubicin, measured here: viability with 2 uM doxorubicin, stronger effect = lower value
[10] = H69AR cells, compound alone cytotoxicity

Receptor tyrosine-protein kinase erbB-2 (Homo sapiens), sequence (P04626 whole entry, looked up): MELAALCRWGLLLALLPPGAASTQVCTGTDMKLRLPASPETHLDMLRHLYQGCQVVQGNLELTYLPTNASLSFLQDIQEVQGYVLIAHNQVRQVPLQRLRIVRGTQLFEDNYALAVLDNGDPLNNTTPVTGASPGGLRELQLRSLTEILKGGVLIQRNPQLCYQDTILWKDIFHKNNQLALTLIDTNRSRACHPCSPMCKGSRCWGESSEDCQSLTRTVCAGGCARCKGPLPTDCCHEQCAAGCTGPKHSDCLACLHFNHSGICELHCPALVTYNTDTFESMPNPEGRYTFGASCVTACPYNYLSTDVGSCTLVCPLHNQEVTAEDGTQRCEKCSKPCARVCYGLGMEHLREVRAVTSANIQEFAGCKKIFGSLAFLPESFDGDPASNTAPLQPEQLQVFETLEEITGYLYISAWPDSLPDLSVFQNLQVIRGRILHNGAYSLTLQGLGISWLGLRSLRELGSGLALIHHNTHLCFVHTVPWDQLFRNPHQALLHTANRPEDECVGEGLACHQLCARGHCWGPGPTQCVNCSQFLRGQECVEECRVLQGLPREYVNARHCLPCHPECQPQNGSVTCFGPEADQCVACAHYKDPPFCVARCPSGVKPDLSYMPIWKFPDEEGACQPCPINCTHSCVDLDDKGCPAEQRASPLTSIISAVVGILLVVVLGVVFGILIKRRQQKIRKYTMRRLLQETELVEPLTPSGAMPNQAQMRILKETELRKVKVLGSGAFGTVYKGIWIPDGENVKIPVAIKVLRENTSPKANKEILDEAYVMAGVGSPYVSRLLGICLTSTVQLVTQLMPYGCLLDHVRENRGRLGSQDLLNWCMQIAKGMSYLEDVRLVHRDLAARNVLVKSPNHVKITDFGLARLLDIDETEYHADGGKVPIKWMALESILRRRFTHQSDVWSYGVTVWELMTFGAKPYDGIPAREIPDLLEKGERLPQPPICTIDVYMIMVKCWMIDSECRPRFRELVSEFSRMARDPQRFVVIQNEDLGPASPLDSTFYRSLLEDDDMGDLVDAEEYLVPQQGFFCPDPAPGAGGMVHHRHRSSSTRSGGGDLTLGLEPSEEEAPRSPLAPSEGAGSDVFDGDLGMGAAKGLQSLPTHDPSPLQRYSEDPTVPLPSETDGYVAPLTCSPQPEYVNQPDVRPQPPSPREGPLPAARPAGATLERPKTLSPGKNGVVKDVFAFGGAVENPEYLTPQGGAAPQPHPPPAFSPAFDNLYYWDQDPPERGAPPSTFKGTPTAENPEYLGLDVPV

| SMILES | viability [1] | Her2 level [2] | viability [3] | viability [4] | viability [5] | differential viability (reversal) ([6]; H69AR cells + 2 uM doxorubicin) | viability [6, 9] | viability [6, 10] | inhibition [7] | inhibition [8] |
| --- | --- | --- | --- | --- | --- | --- | --- | --- | --- | --- |
| Cc1nnc(C)c2c(C)n(-c3ccc(Br)cc3)c(C)c12 | 110% | 110% (inactive) | 110% (inactive) | 92.3% (inactive) | 104% (inactive) | 17.2% (inactive) | 87.2% | 104% | -7.07% (inactive) | 1.61% (inactive) |
| Cc1nc(SCC(=O)Nc2ccccc2C(F)(F)F)c2c(=O)n(C)c(=O)n(C)c2n1 | 87% | 85% (inactive) | 87% (inactive) | 80.3% (inactive) | 74% (inactive) | -2.32% (inactive) | 76.3% | 74% | -3.87% (inactive) | 3.61% (inactive) |
| O=C(c1ccccc1)c1ccc2nc[nH]c2c1 | 96.5% | 89.5% (inactive) | 96.5% (inactive) | 75.4% (inactive) | 102% (inactive) | -15.3% (inactive) | 117% | 102% | 0.26% (inactive) | 3.06% (inactive) |
| COC(=O)c1cccc(NC(=O)NC2CCCN2S(=O)(=O)c2ccc(Cl)cc2)c1 (stereo not given) | 83% | 75.5% (inactive) | 83% (inactive) | 82.6% (inactive) | 94.1% (inactive) | 11.4% (inactive) | 82.7% | 94.1% | -4.53% (inactive) | -7.05% (inactive) |
| Cc1nc(N2CCOCC2)[nH]c(=O)c1CCC(C)C | 120% | 82% (inactive) | 120% (inactive) | 87.7% (inactive) | 91.9% (inactive) | 0.88% (inactive) | 91% | 91.9% | -1.58% (inactive) | 1.11% (inactive) |
| COc1cccc(N2C(=O)C(O)=C(C(C)=O)C2c2ccc(OC)c(OC)c2)c1 (stereo not given) | 94.5% | 94% (inactive) | 94.5% (inactive) | 109% (inactive) | 100% (inactive) | 7.03% (inactive) | 93% | 100% | 0.26% (inactive) | 4.75% (inactive) |
| COc1ccc(N2CCN(c3ccc(NC(=O)C4CCCCC4)cc3C#N)CC2)cc1 | 98% | 84% (inactive) | 98% (inactive) | 78.6% (inactive) | 93% (inactive) | 2.67% (inactive) | 90.4% | 93% | -1.76% (inactive) | -2.22% (inactive) |
| COC(=O)c1cc(Br)c(=O)n(-c2ccc(OC)cc2)c1 | 96.5% | 93.5% (inactive) | 96.5% (inactive) | 100% (inactive) | 94.5% (inactive) | 7.62% (inactive) | 86.8% | 94.5% | -2.8% (inactive) | 0.65% (inactive) |
| Cc1ccc(C)c(N2CCN(C(=O)C3CCN(S(=O)(=O)c4c(C)noc4C)CC3)CC2)c1 | 104% | 72% (inactive) | 104% (inactive) | 74.8% (inactive) | 83.4% (inactive) | 27.8% (inactive) | 55.6% | 83.4% | -2.89% (inactive) | -3.97% (inactive) |
| Oc1ccc2cccnc2c1 | 94.5% | 108% (inactive) | 94.5% (inactive) | 107% (inactive) | 106% (inactive) | 5.68% (inactive) | 100% | 106% | -4.8% (inactive) | -8.41% (inactive) |
| CCOC(=O)C1CCN(Cc2c(O)ccc3ccccc23)CC1 | 126% | 115% (inactive) | 126% (inactive) | 83.6% (inactive) | 98.2% (inactive) | 5.58% (inactive) | 92.6% | 98.2% | -7.67% (inactive) | 5.4% (inactive) |
| COc1ccc(NC(=O)CCCN2C(=O)C3C4C=CC(C4)C3C2=O)c(OC)c1 (stereo not given) | 110% | 94% (inactive) | 110% (inactive) | 82% (inactive) | 102% (inactive) | 5.03% (inactive) | 97.1% | 102% | -5% (inactive) | -5.09% (inactive) |
| Cc1cc2oc(=O)cc(CN3CCN(Cc4ccc5c(c4)OCO5)CC3)c2cc1C | 96.5% | 91.5% (inactive) | 96.5% (inactive) | 84.3% (inactive) | 80.6% (inactive) | 0.615% (inactive) | 80% | 80.6% | -5.73% (inactive) | -1.29% (inactive) |
| CCOC(=O)c1[nH]c2ccc(C)cc2c1N=C(C)N(C)C | 100% | 89% (inactive) | 100% (inactive) | 96.5% (inactive) | 97.7% (inactive) | 6.32% (inactive) | 91.4% | 97.7% | -0.66% (inactive) | -5.32% (inactive) |
| COc1ccc(CCNC(=O)C2=COCCO2)cc1 | 126% | 94% (inactive) | 126% (inactive) | 109% (inactive) | 108% (inactive) | 4.46% (inactive) | 104% | 108% | -6.58% (inactive) | -5.08% (inactive) |
| O=C(C1CCCN(S(=O)(=O)c2cccnc2)C1)N1CCN(c2ccccn2)CC1 (stereo not given) | 93.5% | 122% (inactive) | 93.5% (inactive) | 103% (inactive) | 98.7% (inactive) | 8.35% (inactive) | 90.3% | 98.7% | 0% (inactive) | -4% (inactive) |
| O=C(N1CCCCCC1)N1CCN(C(=O)N2CCOCC2)CC1 | 105% | 104% (inactive) | 105% (inactive) | 94.9% (inactive) | 98.9% (inactive) | 5.18% (inactive) | 93.7% | 98.9% | 0.92% (inactive) | -8.55% (inactive) |
| Cc1ccc(S(=O)(=O)C2(C(=O)Nc3cccnc3)CC2)cc1 | 92.5% | 96% (inactive) | 92.5% (inactive) | 91.6% (inactive) | 98.4% (inactive) | 3.19% (inactive) | 95.2% | 98.4% | -1.67% (inactive) | -8.67% (inactive) |
| CCOCCn1cnc2sc(C(=O)NCC(=O)OCC)c(C)c2c1=O | 95.5% | 90% (inactive) | 95.5% (inactive) | 86.6% (inactive) | 86.8% (inactive) | -1.89% (inactive) | 88.7% | 86.8% | -2.37% (inactive) | 2.9% (inactive) |
| O=C(Cc1cccs1)Nc1nnc(CCc2ccccc2)s1 | 110% | 91.5% (inactive) | 110% (inactive) | 88.7% (inactive) | 80.7% (inactive) | -5.74% (inactive) | 86.4% | 80.7% | -0.78% (inactive) | -0.5% (inactive) |
| Cc1ccc2oc(C(=O)Nc3c(C)n(C)n(-c4ccccc4)c3=O)c(C)c2c1 | 84.5% | 102% (inactive) | 84.5% (inactive) | 97.2% (inactive) | 104% (inactive) | 20.3% (inactive) | 83.6% | 104% | -7.4% (inactive) | -10.3% (inactive) |
| O=C(Cn1nnc(-c2cccc(C(F)(F)F)c2)n1)NC(=O)NCc1ccco1 | 89% | 102% (inactive) | 89% (inactive) | 98.3% (inactive) | 74.1% (inactive) | -3.41% (inactive) | 77.5% | 74.1% | -1.05% (inactive) | -1.82% (inactive) |
| CS(=O)(=O)N1CCN(CC2CC3C=CC2C3)CC1 (stereo not given) | 110% | 98% (inactive) | 110% (inactive) | 111% (inactive) | 101% (inactive) | 9.65% (inactive) | 91.1% | 101% | -6.35% (inactive) | 3.17% (inactive) |
| Cc1c(/C(O)=C2/C(=O)C(=O)N(CCN3CCOCC3)C2c2cccnc2)cnn1-c1ccccc1 (stereo not given) | 85.5% | 108% (inactive) | 85.5% (inactive) | 110% (inactive) | 91.5% (inactive) | 9.19% (inactive) | 82.3% | 91.5% | 1.45% (inactive) | -1.09% (inactive) |
| CCCOc1ccc(-c2nnn(CC(=O)Nc3cccc(C(=O)OC)c3)n2)cc1 | 100% | 98% (inactive) | 100% (inactive) | 64.3% (inactive) | 48% (active) | -5.98% (inactive) | 54% | 48% | 1.87% (inactive) | 21.1% (inactive) |
| C/C(=N\O)C(C)/[N+]([O-])=C/c1nc(C)c(C)n1O (stereo not given) | 95.5% | 109% (inactive) | 95.5% (inactive) | 97% (inactive) | 92.8% (inactive) | -8.95% (inactive) | 102% | 92.8% | -0.27% (inactive) | 0.48% (inactive) |
| CC(=O)Nc1ccc(Oc2cc(C#N)c(C#N)cc2N2CCCCCC2)cc1 | 108% | 76% (inactive) | 108% (inactive) | 73.5% (inactive) | 89.6% (inactive) | 21.8% (inactive) | 67.8% | 89.6% | -3.03% (inactive) | 0.95% (inactive) |
| Cc1ccc(NC(=O)C2CCCN(S(=O)(=O)c3cnc[nH]3)C2)cc1F (stereo not given) | 104% | 94% (inactive) | 104% (inactive) | 111% (inactive) | 95.1% (inactive) | -0.16% (inactive) | 95.3% | 95.1% | -3.73% (inactive) | -3.11% (inactive) |
